What was measured:
[1] = target: T1, Nucleotide-binding oligomerization domain-containing protein 1 (Homo sapiens) (UniProt Q9Y239); test: Antagonist activity at NOD1 in HEK-Blue hNOD1 cells assessed as inhibition of C12-iE-DAP-induced NFkappaB activation-mediated SEAP release at 5 uM preincubated for 3 hrs followed by C12-iE-DAP addition and measured after 20 hrs by spectrophotometric method relative to control; format: cell-based; conditions: time 23.0 hrs
T1 sequence (whole entry): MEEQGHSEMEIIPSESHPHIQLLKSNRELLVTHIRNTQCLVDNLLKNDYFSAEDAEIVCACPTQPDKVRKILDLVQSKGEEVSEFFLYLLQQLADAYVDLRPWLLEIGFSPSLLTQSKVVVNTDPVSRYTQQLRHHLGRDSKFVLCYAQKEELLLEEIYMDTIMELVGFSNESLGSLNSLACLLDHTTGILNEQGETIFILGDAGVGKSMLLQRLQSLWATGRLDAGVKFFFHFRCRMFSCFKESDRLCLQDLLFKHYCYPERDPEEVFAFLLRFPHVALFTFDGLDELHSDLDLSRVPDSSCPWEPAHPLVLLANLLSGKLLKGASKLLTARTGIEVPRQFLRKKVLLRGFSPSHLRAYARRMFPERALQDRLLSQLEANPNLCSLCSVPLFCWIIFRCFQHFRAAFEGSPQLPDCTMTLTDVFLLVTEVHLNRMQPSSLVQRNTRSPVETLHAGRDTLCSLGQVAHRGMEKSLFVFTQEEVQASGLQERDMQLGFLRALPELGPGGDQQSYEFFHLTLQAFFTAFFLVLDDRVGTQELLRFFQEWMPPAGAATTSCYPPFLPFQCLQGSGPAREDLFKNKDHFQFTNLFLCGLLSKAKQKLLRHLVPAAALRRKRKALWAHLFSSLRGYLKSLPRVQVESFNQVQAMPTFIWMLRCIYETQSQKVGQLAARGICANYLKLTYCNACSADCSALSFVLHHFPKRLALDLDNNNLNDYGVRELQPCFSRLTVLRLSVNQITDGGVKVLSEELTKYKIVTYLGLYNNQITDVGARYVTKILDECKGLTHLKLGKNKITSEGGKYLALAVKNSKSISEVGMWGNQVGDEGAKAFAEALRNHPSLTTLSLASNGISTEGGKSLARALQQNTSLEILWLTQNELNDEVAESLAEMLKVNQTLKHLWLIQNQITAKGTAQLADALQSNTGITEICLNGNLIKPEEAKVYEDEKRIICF

[2] = target: T2, Nucleotide-binding oligomerization domain-containing protein 2 (Homo sapiens, UniProt Q9HC29); test: Antagonist activity at NOD2 in HEK-Blue hNOD2 cells assessed as inhibition of MDP-induced NFkappaB activation-mediated SEAP release at 5 uM preincubated for 3 hrs followed by MDP addition and measured after 20 hrs by spectrophotometric method relative to control; format: cell-based; conditions: time 23.0 hrs
[3] = target: T2, Nucleotide-binding oligomerization domain-containing protein 2; test: Antagonist activity at NOD2 in HEK-Blue hNOD2 cells assessed as inhibition of MDP-induced NFkappaB activation-mediated SEAP release preincubated for 3 hrs followed by MDP addition and measured after 20 hrs by spectrophotometric method; format: cell-based
Outline: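 HEK-Blue hNOD2 cells preincubated 3 h with a range of concentrations, then MDP 100 ng/mL for 20 h. SEAP quantified. SRB assay run to exclude cytotoxicity. IC50 by nonlinear semi-logarithmic fit, mean ± SD, n = 3.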

[4] = target: T3, Nucleotide-binding oligomerization domain-containing protein 1 (Homo sapiens, UniProt Q9Y239); test: Antagonist activity at NOD1 in HEK-Blue hNOD1 cells assessed as inhibition of C12-iE-DAP-induced NFkappaB activation-mediated SEAP release preincubated for 3 hrs followed by C12-iE-DAP addition and measured after 20 hrs by spectrophotometric method; format: cell-based
T3 sequence (Q9Y239 whole entry): T1 sequence (whole entry)

[5] = Half life in mouse liver microsomes at 1.25 uM preincubated for 5 mins followed by NADPH generating system addition and measured for 120 mins by LC-MS/MS analysis; format: ADME, Microsome
Outline: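 Mouse liver microsomes (1.25 mg/mL protein) in 100 mM phosphate pH 7.4 with 1.25 µM compound, preincubated 5 min at 37 °C. Reaction started with NADPH-generating system (1 mM NADP, 10 mM MgCl2, 10 mM G6P, 0.5 U/mL G6PDH). Sampled at 0–120 min, quenched with MeOH/ACN 1:1, analysed by LC-MS/MS.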

[6] = target: T2, Nucleotide-binding oligomerization domain-containing protein 2; test: Antagonist activity at recombinant human NOD2 expressed in HEK293 cells assessed as inhibition of MDP-induced IL8 release measured after 24 hrs by HTRF assay; format: cell-based

T2 sequence (Q9HC29 whole entry, the tested form may be a part): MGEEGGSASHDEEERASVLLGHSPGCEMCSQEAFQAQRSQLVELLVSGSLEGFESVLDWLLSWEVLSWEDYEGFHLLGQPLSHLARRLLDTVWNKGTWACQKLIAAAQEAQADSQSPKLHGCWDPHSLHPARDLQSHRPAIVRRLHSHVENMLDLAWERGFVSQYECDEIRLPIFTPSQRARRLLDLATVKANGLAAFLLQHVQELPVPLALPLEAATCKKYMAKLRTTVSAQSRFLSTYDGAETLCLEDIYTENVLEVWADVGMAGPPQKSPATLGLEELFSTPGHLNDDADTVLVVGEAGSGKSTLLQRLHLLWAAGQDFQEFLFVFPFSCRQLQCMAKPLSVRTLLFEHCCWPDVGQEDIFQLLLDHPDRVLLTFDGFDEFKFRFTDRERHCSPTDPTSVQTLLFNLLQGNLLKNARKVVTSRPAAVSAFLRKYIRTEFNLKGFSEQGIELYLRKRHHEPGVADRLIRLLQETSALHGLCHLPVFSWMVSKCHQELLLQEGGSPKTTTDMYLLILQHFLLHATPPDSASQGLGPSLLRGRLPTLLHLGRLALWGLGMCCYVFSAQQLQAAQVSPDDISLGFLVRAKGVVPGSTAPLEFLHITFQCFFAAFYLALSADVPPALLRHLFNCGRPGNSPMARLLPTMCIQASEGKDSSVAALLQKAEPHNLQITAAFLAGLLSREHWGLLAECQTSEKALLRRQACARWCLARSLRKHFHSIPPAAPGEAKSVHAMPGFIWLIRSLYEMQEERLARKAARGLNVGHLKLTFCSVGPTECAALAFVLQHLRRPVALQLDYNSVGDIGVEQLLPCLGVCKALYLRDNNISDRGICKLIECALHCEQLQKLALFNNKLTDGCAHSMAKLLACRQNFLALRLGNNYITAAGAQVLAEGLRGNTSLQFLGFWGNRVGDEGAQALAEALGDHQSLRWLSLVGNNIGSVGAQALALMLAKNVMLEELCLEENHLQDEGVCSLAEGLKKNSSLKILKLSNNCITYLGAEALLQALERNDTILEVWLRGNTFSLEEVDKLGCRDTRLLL

COC(=O)Cn1cnc2cc(NC(=O)c3ccc(C#N)cc3)c(Oc3cccc(N(C)C)c3)cc2c1=O
inhibition [1]: 13.1%

COC(=O)Cn1cnc2cc(NC(=O)CCCOc3ccc(C(F)(F)F)cc3)c(Oc3ccccc3)cc2c1=O
inhibition [1]: 28.2%

CN(C)c1cccc(Oc2cc3c(=O)n(CC(=O)N4CCCCC4)cnc3cc2NC(=O)COCc2ccc(C(F)(F)F)cc2)c1
inhibition ([2]; filed as antagonist): 92.4%
inhibition ([1]; filed as antagonist): 87.5%
IC50 [3]: 1750 nM
IC50 [4]: 260 nM

COC(=O)Cn1cnc2cc(NC(=O)COCc3ccc(Cl)cc3)c(Oc3cccc(N(C)C)c3)cc2c1=O
inhibition ([1]; filed as antagonist): 69%
IC50 [4]: 4310 nM

COC(=O)Cn1cnc2cc(C(=O)NCCCOc3ccc(C(F)(F)F)cc3)c(-c3cccc(Cl)c3)cc2c1=O
inhibition ([1]; filed as antagonist): 89.6%
IC50 [3]: 1000 nM
IC50 [4]: 890 nM

COC(=O)Cn1cnc2cc(NC(=O)COCc3ccc(F)cc3)c(Oc3cccc(N(C)C)c3)cc2c1=O
inhibition ([2]; filed as antagonist): 42.5%
inhibition [1]: 33.4%

COC(=O)Cn1cnc2cc(NC(=O)CCCOc3ccc(C#N)cc3)c(Oc3cccc(N(C)C)c3)cc2c1=O
inhibition ([1]; filed as antagonist): 48%

O=C(NCCOCc1ccc(C(F)(F)F)cc1)c1cc2nc[nH]c(=O)c2cc1-c1cccc(F)c1
inhibition ([1]; filed as antagonist): 56.1%
IC50 [4]: 4110 nM

COC(=O)Cn1cnc2cc(NC(=O)CCCOc3ccc(C(F)(F)F)cc3)c(Oc3cccc(N4CCOCC4)c3)cc2c1=O
inhibition ([1]; filed as antagonist): 91.2%
half-life at 1.25 µM [5]: 9.6 min
IC50 [4]: 1380 nM

O=C(NCCCOc1ccc(C(F)(F)F)cc1)c1cc2ncn(CC(=O)N3CCCCC3)c(=O)c2cc1-c1cccc(Cl)c1
inhibition ([1]; filed as antagonist): 93.2%
IC50 [3]: 800 nM
half-life at 1.25 µM [5]: 15.6 min
IC50 [4]: 800 nM

O=C(O)Cn1cnc2cc(C(=O)NCCCOc3ccc(C(F)(F)F)cc3)c(-c3cccc(Cl)c3)cc2c1=O
inhibition [1]: 22%
half-life at 1.25 µM [5]: 22.9 min

COC(=O)Cn1cnc2cc(NC(=O)COCc3ccc(C(F)(F)F)cc3)c(Oc3cccc(N(C)C)c3)cc2c1=O
inhibition ([2]; filed as antagonist): 76.9%
inhibition ([1]; filed as antagonist): 85.4%
IC50 [3]: 990 nM
IC50 [4]: 1150 nM

COC(=O)Cn1cnc2cc(NC(=O)COCc3ccc(C(F)(F)F)cc3)c(Oc3cccc(N4CCOCC4)c3)cc2c1=O
inhibition ([1]; filed as antagonist): 88.9%
IC50 [3]: 550 nM
IC50 [4]: 650 nM

COC(=O)Cn1cnc2cc(NC(=O)CCCOc3ccc(F)cc3)c(Oc3cccc(N(C)C)c3)cc2c1=O
inhibition [1]: 33.5%

COC(=O)Cn1cnc2cc(NC(=O)COCc3ccc(C(F)(F)F)cc3)c(Oc3ccccc3N(C)C)cc2c1=O
inhibition ([1]; filed as antagonist): 87.9%
IC50 [4]: 1650 nM

CN(C)c1cccc(Oc2cc3c(=O)n(CC(=O)N4CCC(F)CC4)cnc3cc2NC(=O)COCc2ccc(C(F)(F)F)cc2)c1
inhibition ([2]; filed as antagonist): 94.3%
inhibition ([1]; filed as antagonist): 89.1%
IC50 [3]: 1110 nM
IC50 [4]: 210 nM

O=C(NCCCc1ccc(Cl)cc1)c1cc2nc[nH]c(=O)c2cc1-c1cccc(Cl)c1
inhibition ([1]; filed as antagonist): 41.5%

O=C(NCCCc1ccccc1)c1cc2nc[nH]c(=O)c2cc1-c1cccc(F)c1
inhibition [1]: -1.81%

COC(=O)Cn1cnc2cc(C(=O)NCCOCc3ccc(C(F)(F)F)cc3)c(-c3cccc(Cl)c3)cc2c1=O
inhibition ([1]; filed as antagonist): 82.4%
IC50 [4]: 1120 nM

COC(=O)Cn1cnc2cc(C(=O)NCCCc3ccccc3)c(-c3cccc(F)c3)cc2c1=O
inhibition [1]: -0.98%

CCc1ccc(S(=O)(=O)Nc2cc(-n3c(C)nc4ccccc4c3=O)ccc2F)s1
IC50 [6]: > 50000 nM

COC(=O)Cn1cnc2cc(NC(=O)COCc3ccccc3)c(Oc3cccc(N(C)C)c3)cc2c1=O
inhibition [2]: 35%
inhibition ([1]; filed as antagonist): 47.6%

O=C(CCCOc1ccc(C(F)(F)F)cc1)Nc1cc2nc[nH]c(=O)c2cc1Oc1cccc(N2CCOCC2)c1
inhibition ([1]; filed as antagonist): 65.4%
half-life at 1.25 µM [5]: 10.1 min
IC50 [4]: 2480 nM

O=C(COCc1ccc(C(F)(F)F)cc1)Nc1cc2ncn(CC(=O)N3CCCC(F)(F)C3)c(=O)c2cc1Oc1cccc(N2CCOCC2)c1
inhibition ([1]; filed as antagonist): 88.2%
IC50 [3]: 500 nM
half-life at 1.25 µM [5]: 12.9 min
IC50 [4]: 540 nM

COC(=O)Cn1cnc2cc(NC(=O)COCc3ccc(C(F)(F)F)cc3)c(Oc3ccccc3)cc2c1=O
inhibition ([1]; filed as antagonist): 50.2%

O=C(COCc1ccc(C(F)(F)F)cc1)Nc1cc2nc[nH]c(=O)c2cc1Oc1cccc(N2CCOCC2)c1
inhibition [1]: 37.6%

O=C(NCCOCc1ccc(C(F)(F)F)cc1)c1cc2nc[nH]c(=O)c2cc1-c1cccc(Cl)c1
inhibition ([1]; filed as antagonist): 64.4%
half-life at 1.25 µM [5]: 22.9 min
IC50 [4]: 1340 nM

COC(=O)Cn1cnc2cc(NC(=O)CCCOc3ccc(C(F)(F)F)cc3)c(Oc3ccc(N(C)C)cc3)cc2c1=O
inhibition ([1]; filed as antagonist): 68.4%
IC50 [4]: 3870 nM

CN(C)c1cccc(Oc2cc3c(=O)[nH]cnc3cc2NC(=O)CCCOc2ccc(C(F)(F)F)cc2)c1
inhibition ([2]; filed as antagonist): 58.5%
inhibition ([1]; filed as antagonist): 59.1%
IC50 [3]: 4770 nM
IC50 [4]: 5640 nM

COC(=O)Cn1cnc2cc(C(=O)NCCOCc3ccc(C(F)(F)F)cc3)c(-c3cccc(F)c3)cc2c1=O
inhibition ([1]; filed as antagonist): 64%
IC50 [4]: 3460 nM

O=C(NCCOCc1ccc(C(F)(F)F)cc1)c1cc2nc[nH]c(=O)c2cc1-c1cccc(C(F)(F)F)c1
inhibition ([1]; filed as antagonist): 72.4%
IC50 [4]: 4390 nM

CN(C)c1cccc(Oc2cc3c(=O)n(CC(=O)N4CCCC(F)(F)C4)cnc3cc2NC(=O)COCc2ccc(C(F)(F)F)cc2)c1
inhibition ([2]; filed as antagonist): 94.2%
inhibition ([1]; filed as antagonist): 90.4%
IC50 [3]: 660 nM
IC50 [4]: 140 nM

CN(C)c1cccc(Oc2cc3c(=O)[nH]cnc3cc2NC(=O)c2ccc(C#N)cc2)c1
inhibition [2]: 13.1%
inhibition [1]: 19.4%

O=C(NCCCOc1ccc(C(F)(F)F)cc1)c1cc2nc[nH]c(=O)c2cc1-c1cccc(Cl)c1
inhibition ([1]; filed as antagonist): 90%
IC50 [3]: 840 nM
IC50 [4]: 840 nM

COC(=O)Cn1cnc2cc(C(=O)NCCCc3ccc(Cl)cc3)c(-c3cccc(Cl)c3)cc2c1=O
inhibition ([1]; filed as antagonist): 58.2%
IC50 [4]: 1640 nM

CN(C)c1cccc(Oc2cc3c(=O)n(CC(=O)N4CCC(F)(F)CC4)cnc3cc2NC(=O)COCc2ccc(C(F)(F)F)cc2)c1
inhibition ([2]; filed as antagonist): 87%
inhibition ([1]; filed as antagonist): 82%
IC50 [3]: 1180 nM
IC50 [4]: 270 nM

COC(=O)Cn1cnc2cc(NC(=O)CCCOc3ccc(C(F)(F)F)cc3)c(Oc3cccc(N(C)C)c3)cc2c1=O
inhibition ([1]; filed as antagonist): 70.9%
IC50 [4]: 2650 nM

CN(C)c1cccc(Oc2cc3c(=O)[nH]cnc3cc2NC(=O)COCc2ccc(C#N)cc2)c1
inhibition [2]: 19.3%
inhibition [1]: 30.4%
IC50 [4]: 9330 nM

COC(=O)Cn1cnc2cc(NC(=O)COCc3ccc(C#N)cc3)c(Oc3cccc(N(C)C)c3)cc2c1=O
inhibition ([2]; filed as antagonist): 58.7%
inhibition ([1]; filed as antagonist): 55.7%

COC(=O)Cn1cnc2cc(NC(=O)c3ccc(C(F)(F)F)cc3)c(Oc3cccc(N(C)C)c3)cc2c1=O
inhibition [1]: 31.7%

O=C(NCCCc1ccc(Cl)cc1)c1cc2nc[nH]c(=O)c2cc1-c1cccc(C(F)(F)F)c1
inhibition [1]: 35%

O=C(NCCCc1ccccc1)c1cc2nc[nH]c(=O)c2cc1-c1cccc(Cl)c1
inhibition [1]: 6.6%

O=C(NCCCc1ccc(Cl)cc1)c1cc2nc[nH]c(=O)c2cc1-c1cccc(F)c1
inhibition ([1]; filed as antagonist): 43.5%

O=C(NCCCc1ccccc1)c1cc2nc[nH]c(=O)c2cc1-c1cccc(C(F)(F)F)c1
inhibition [1]: 4.06%

CN(C)c1cccc(Oc2cc3c(=O)[nH]cnc3cc2NC(=O)COCc2ccc(C(F)(F)F)cc2)c1
inhibition ([2]; filed as antagonist): 54%
inhibition ([1]; filed as antagonist): 50.4%
IC50 [3]: 800 nM

COC(=O)Cn1cnc2cc(C(=O)NCCCc3ccc(Cl)cc3)c(-c3cccc(F)c3)cc2c1=O
inhibition ([1]; filed as antagonist): 65.3%
IC50 [4]: 3240 nM
